# Screening data as filed in PubChem.
# The list is not random: actives were taken first. Their share in the collection is about 1.9%.
# proCasp3 act = activators of human procaspase-3. activation, % at 8.5 µM. P42574. recombinant procaspase-3 D3A, Ac-DEVD-pNA absorbance 405 nm. hit rate 0.11% among 330,000;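 active = activation above the mean of all tested compounds plus 3 SD, cut at about 21% in these data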;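 also: 0% = DMSO alone and 100% = DMSO wells spiked with extra 5 µM PC-3 D3A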
#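 Compound: 8.5 µM single point, 0.8% DMSO / Material: Autoprocessing-dead procaspase-3 D3A mutant enzyme / Timing: 1 h preincubation plus 2 h reaction at 25 °C / Medium: Zinc-free HEPES/NaCl buffer with 0.01% Triton X-100 at pH 7.4 / Technique: 405 nm absorbance of p-nitroaniline, reads at 0 and 120 min / Repeats: one well per compound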
# Arr AP2 block = human beta-arrestin and AP2 interaction inhibition; FITC-arrestin peptide / GST-AP2 beads, flow cytometry; AP2 beta2 appendage carries R879A mutation; inhibition, % at 10 µM; hit rate 0.31% among 340,000; AID 504490;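 active = inhibition above a set limit, near 3 SD of compounds lacking own fluorescence, cut at about 54% in these data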;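 also: plate controls were DMSO wells for no effect and 5 µM unlabelled arrestin peptide for full effect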
#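 Test system: GST-tagged AP2 beta2-adaptin appendage (R879A) on 4 µm glutathione beads; also added: fluorescein-tagged arrestin peptide at 50 nM final; timing: 12 min plus 1 h, RT; signal: flow cytometry, FL1 (488/535 nm); read-out: percent drop in bead-associated FITC signal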
# PLC-beta3 inh = blocks human PLC-beta3 enzyme activity; AID 720704; Purified PLC-beta3, fluorogenic substrate, fluorescence; inhibition, % at 12.2 µM; hit rate 0.18% among 370,000; in the data active = inhibition above about 11%;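 also: 0% = median of compound wells on plate and 100% = full blocker control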
# proCasp7 act = counter-screen: procaspase-7 (human) activation; recombinant procaspase-7, Ac-DEVD-pNA absorbance 405 nm; D23A/D198A/D206A triple mutant, cannot self-cleave; scale: DMSO 0, 5 µM enzyme 100; AID 463210; activation, % at 8.5 µM; hit rate 0.093% among 330,000;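 active = percent activation above the screen-wide mean plus 3 SD, cut at about 25% in these data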
#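 Detection: p-Nitroaniline absorbance at 405 nm, read at 0 and 120 min; system: Uncleavable procaspase-7 mutant enzyme; evaluation: % activation from two-timepoint absorbance difference, scaled to controls; times: 1 h enzyme–compound preincubation and 2 h substrate reaction, both 25 °C; buffer or medium: Zinc-free HEPES pH 7.4 with 300 mM NaCl, 0.01% Triton X-100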
# HGIII-sPLA2 inh = Blocks human group III sPLA2 activity; inhibition, % at 12.2 µM; QFRET BODIPY PC-A2 liposome hydrolysis, fluorescence; hit rate 0.56% among 370,000; AID 743126;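 active = inhibition above mean plus 3 SD of compounds lying within the high and low control bounds, cut at about 19% in these data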;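 also: 0% = median of test compound wells and 100% = no enzyme DMSO wells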
# PLC-gamma1 inh = PLC-gamma1 (human) inhibition, primary screen; P19174; purified PLC-gamma1, fluorogenic substrate, fluorescence; inhibition, % at 12.2 µM; hit rate 0.84% among 370,000; in the data active = inhibition above about 9.5%
# Arr-AP2 CP1 = inhibitors of human beta-arrestin and AP2 interaction | inhibition, % at 10 µM | hit rate 2% among 1,300 | GST-AP2 beads, FITC arrestin peptide binding, flow cytometry; GST-fused beta2-adaptin appendage, R879A mutant | shares compounds with Arr AP2 block;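 active = inhibition above a set limit, roughly 3 SD of non-fluorescent compound noise, cut at about 38% in these data; inactive = inhibition at or below that limit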;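 also: loss of bead fluorescence from 50 nM FITC arrestin peptide bound to appendage; 0% = negative control wells and 100% = excess unlabelled arrestin peptide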
# GST-FITC bead = counter-screen for beta-arrestin AP2 inhibitors: GST-GSH bead binding; GST-fluorescein binding to GSH beads, fluorescence; hit rate 2% among 1,300; shares compounds with Arr AP2 block; inhibition, % at 10 µM;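 active = inhibition above 50%, about 3 SD of the inhibition seen with non-fluorescent compounds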;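 also: fluorescein maleimide labelled GST captured on 4 micron glutathione beads; higher means more loss of bead fluorescence from quenching or blocked binding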
# Numbers without * were called inactive; i = inactive; . = no result given.
SMILES,proCasp3 act,Arr AP2 block,PLC-beta3 inh,proCasp7 act,HGIII-sPLA2 inh,PLC-gamma1 inh,Arr-AP2 CP1,GST-FITC bead
COc1cccc(CNC(=O)c2cc(S(=O)(=O)N3CCOCC3)ccc2N2CCCC2)c1,4,-11,-8,0,-5,-5,21,7
CN(C)c1ncc(C2=C(Cl)C(=O)C(N3CCCC3)=C(Cl)C2=O)s1,-14,88*,-115,-3,-12,-84,77*,27
CCc1nnc(SCC(=O)Nc2ccc(C(C)=O)cc2)nc1CC,2,83*,-4,4,-6,-2,18,1
CN(CC(=O)NCCN1CCOCC1)S(=O)(=O)c1ccc(Cl)cc1,0,-2,0,-3,14,1,.,.
Cc1ccc(O)c(NC(=S)NC(=O)CC(C)C)c1,-1,7,3,-5,8,2,.,.
CCn1c(=O)n(CC)c2cc(N3CCCC3)c(NC(=O)c3c(F)cccc3F)cc21,-4,16,-11,1,4,-5,-6,-1
Cc1cccc(NS(=O)(=O)c2cccc(C(=O)NCC3(N4CCCCC4)CCCCC3)c2)c1,2,-10,0,3,-14,1,-5,-3
CCN(CC)C(=O)Nc1c(C)n(C)n(-c2ccccc2)c1=O,4,65*,3,-4,1,3,0,-3
O=C1NC(=S)N/C1=C/C=C/c1ccccc1,-8,106*,-8,3,1,-7,-9,2
CCN(CC)c1ccc(CN2CCC(C(=O)NCc3ccc(C)cc3)CC2)cc1,0,9,1,1,-7,4,.,.
COc1ccc(NS(=O)(=O)c2cccc(C(=O)NCC(c3ccco3)N3CCCCC3)c2)cc1 (stereo not drawn),-11,59*,-5,3,-24,-2,27,-4
CC(=O)CC(=O)Nc1ccc(C(N)=O)cc1,0,46,-2,-8,2,0,-9,-6
CC(C)c1ccc(C(=O)OCC(=O)c2c(N)n(C)c(=O)n(C)c2=O)cc1,-5,20,-2,9,-11,0,18,3
COc1cc(C)c(S(=O)(=O)N2CCCC2)cc1C(C)C,1,57*,5,-8,3,3,-5,2
COc1ccc(NC(=O)C2CCCN(S(=O)(=O)c3c(C)[nH]c(=O)[nH]c3=O)C2)cc1OC (stereo not drawn),0,60*,-1,4,1,3,-10,-3
COc1ccc(NS(=O)(=O)c2cccc(C(=O)NCC3(N4CCOCC4)CCCCC3)c2)cc1,-2,-9,-23,-1,-11,-1,9,-6
CCOc1cc(CNc2ccc(N3CCCC3)cc2)cc(Cl)c1OC,-15,55*,-33,-17,2,-27,2,13
COCCCn1c(C)nnc1SCC(=O)NCc1ccco1,3,55*,-1,7,3,-2,6,0
COc1cccc(CNC(=O)c2ccc(F)c(S(=O)(=O)N3CCCCC3)c2)c1,.,.,-3,.,-10,0,.,.
O=C(COc1ccccc1C(=O)O)Nc1cccc2ccccc12,0,1,-4,-2,-2,1,.,.
CCOC(=O)c1sc(=S)n(-c2ccccc2Cl)c1C,-19,20,-2,-2,-3,3,.,.
COc1ccc(-c2noc(CN(C(=O)c3ccc4c(c3)OCO4)C(C)C)n2)cc1OC,-1,60*,-3,8,-5,-1,-9,-10
CC(=NNC(=O)CSc1nnc(-c2ccccc2)n1-c1ccccc1)c1cccc([N+](=O)[O-])c1,.,.,0,.,-10,0,.,.
COCC(C)n1c(SCC(=O)NC(=O)Nc2ccc3c(c2)OCCO3)nc2ccccc2c1=O (stereo not drawn),3,56*,-14,4,-5,-1,8,-11
CCOC(=O)N1CCN(C(=O)/C(=C/c2cccs2)NC(=O)c2ccc(OC)c(OC)c2)CC1,-7,60*,-10,-14,1,-1,-2,-14
SMILES,proCasp3 act,Arr AP2 block,PLC-beta3 inh,proCasp7 act,HGIII-sPLA2 inh,PLC-gamma1 inh,Arr-AP2 CP1,GST-FITC bead
COc1cccc(NC(=O)COC(=O)/C=C/c2ccc(Cl)cc2Cl)c1,5,1,-1,-7,-2,1,.,.
COc1cc2cc(CCCOC(=O)c3cccc(Br)c3)oc(=O)c2cc1OC,3,32,-10,1,-14,-10,.,.
COc1ccc(N2CC(C(=O)Nc3cccc(OC(C)C)c3)CC2=O)cc1 (stereo not drawn),3,-8,-8,-5,-8,1,.,.
COc1cccc(NC(=O)CC(C)=O)c1,6,57*,2,-8,0,1,-5,-10
NC(=O)NC(CC(=O)Nc1cccnc1)c1cccc(Br)c1 (stereo not drawn),-2,39,-6,0,-3,3,.,.
CC(=O)Nc1ccc(S(=O)(=O)N/N=C/c2cccnc2)cc1,-4,8,-8,-15,2,1,.,.
CCOC(=O)Nc1ccc([N+](=O)[O-])cc1OC,1,30,1,-2,-4,0,.,.
COc1ccc(S(=O)(=O)n2cccc2)cc1OC,-2,-15,-7,1,10,-2,.,.
Cn1c(N)c(C(=O)COC(=O)c2ccco2)c(=O)n(C)c1=O,9,7,0,9,5,-2,5,0
CCCCCCCCN1C(=O)[C@H](CC(=O)NCCC(C)C)C[C@@]2(C(=O)OCC)CCC=C12,.,.,1,.,-12,3,.,.
COc1ccc(NC(=O)CC(C)CC(=O)NCc2ccccc2)c(OC)c1 (stereo not drawn),1,62*,-6,-7,-3,1,0,0
CCOC(=O)C1(Cc2ccccc2)CCN(Cc2ccnc3ccccc23)CC1,.,.,2,.,2,1,.,.
COc1cc(/C=C/C(=O)O)ccc1OS(=O)(=O)c1cc(Br)ccc1C,5,56*,0,-2,-23,2,-7,5
O=C(CN1CCN(C/C=C/c2ccccc2)CC1)Nc1cc([N+](=O)[O-])ccc1Cl,0,-9,-1,-7,-10,-1,.,.
